Here are results for ten molecules from ChEMBL document CHEMBL4138107, “The discovery of novel, potent ERR-alpha inverse agonists for the treatment of triple negative breast cancer” (Eur J Med Chem, 2017).

Active and inactive are the calls of the source. The rule behind the calls is not given here.

By IC50 is commonly meant the point on the concentration scale where inhibition reaches its midpoint.

Data set [1] addresses T1, Steroid hormone receptor ERR1 (Homo sapiens, UniProt P11474).
T1 sequence (P11474 whole entry): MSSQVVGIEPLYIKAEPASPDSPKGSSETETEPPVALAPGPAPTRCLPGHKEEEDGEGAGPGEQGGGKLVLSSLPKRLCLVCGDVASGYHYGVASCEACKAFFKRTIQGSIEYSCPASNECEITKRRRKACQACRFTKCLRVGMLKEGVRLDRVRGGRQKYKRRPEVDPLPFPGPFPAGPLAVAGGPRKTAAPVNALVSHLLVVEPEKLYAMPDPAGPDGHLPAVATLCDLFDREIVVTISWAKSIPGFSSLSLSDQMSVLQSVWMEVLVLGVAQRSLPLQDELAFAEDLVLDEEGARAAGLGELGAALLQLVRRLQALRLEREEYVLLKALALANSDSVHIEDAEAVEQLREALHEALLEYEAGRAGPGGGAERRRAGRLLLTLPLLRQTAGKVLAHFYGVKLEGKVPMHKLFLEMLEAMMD
Put plainly: Inverse agonist activity at GAL4-DNA binding domain-fused human ERRalpha ligand binding domain expressed in HEK293 cells assessed as inhibition of transcriptional activity after 48 hrs by luciferase reporter gene assay. Format: cell-based. Put shortly:
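HEK293 cells at 1×10⁵/well in DMEM with 10% FBS, transfected at 70-80% confluency. Per well: 20 ng GAL4-DBD-ERRα-LBD, 20 ng UAS-Luc reporter and 5 ng pRL-TK control. After 6 h at 37°C, vehicle (0.05% DMSO) or compound added for 48 h. Dual-luciferase read-out.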

Data set [2] relates to MDA-MB-231. Nature of the data set: Antitumor activity against human MDA-MB-231 cells xenografted in BALB/c nude mouse assessed as tumor size at 30 mg/kg administered every other day for 28 days measured after 30 days relative to control. Format: functional. Put shortly:
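MDA-MB-231 cells suspended in PBS injected subcutaneously into the right flank of 6-week-old BALB/c nude mice. Once tumors averaged >100 mm³, mice were randomized into groups of 10 and given vehicle, test compound or cyclophosphamide 30 mg/kg, dosed every other day. Mice were weighed 3 times weekly. Tumor volume = length × width² × 0.5 and was compared with the vehicle group.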

Data set [3] concerns HeLa. Nature of the data set: Antiproliferative activity against human HeLa cells after 48 hrs by CCK-8 assay. Format: functional, cell-based. In general terms: Tetrazolium assays rely on reduction of a dye to a coloured formazan, in cell work by metabolically active cells.
Data set [4] has as its system MDA-MB-231. Put plainly: Cell migration rate in human MDA-MB-231 cells at 20 uM after 48 hrs by crystal violet staining-based transwell assay relative to control. The following applies: MDA-MB-231, 48 h.
The subject of data set [5] is MDA-MB-231. Put plainly: Cell migration rate in human MDA-MB-231 cells at 10 uM after 48 hrs by crystal violet staining-based transwell assay relative to control. The following applies: MDA-MB-231, 48 h.
The target of data set [6] is T2, Steroid hormone receptor ERR1 (Homo sapiens) (UniProt P11474).
T2 sequence (whole entry): T1 sequence (P11474 whole entry)
Put plainly: (§1) Inhibition of fluorescein-labeled PGC-1alpha binding to GAL4-DNA binding domain-fused human ERRalpha ligand binding domain expressed in HEK293 cells in presence of terbium chelate by TR-FRET assay. It is filed as cell-based. For orientation: Time-resolved FRET reads energy transfer from a long-lived donor to a nearby acceptor.

The target of data set [7] is T1, Steroid hormone receptor ERR1. The description is as §1. Format: cell-based.
The target of data set [8] is T2, Steroid hormone receptor ERR1 (Homo sapiens). Put plainly: Inverse agonist activity at ERRalpha in human MDA-MB-231 cells assessed as down regulation of PDK4 mRNA expression at 5 to 10 uM after 48 hrs by qRT-PCR analysis. It is filed as cell-based. Put shortly: (§2)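 MDA-MB-231 cells in 6-well plates at […]. Exposed to vehicle (DMSO) or compound for 48 h, then mRNA of ERRα target genes (PGC-1α, PDK4, osteopontin/SPP1, pS2/TFF1) quantified by real-time RT-PCR. Mean ± S.E.M. of three independent experiments.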
(Quantitative PCR measures a nucleic acid by following its amplification.)

Data set [9] has the same target. Put plainly: Inverse agonist activity at ERRalpha in human MDA-MB-231 cells assessed as down regulation of pS2 mRNA expression at 5 to 10 uM after 48 hrs by qRT-PCR analysis. Format: cell-based. Put shortly:
as §2

The test system of data set [10] is MDA-MB-231. Put plainly: Effect on steady state ERRalpha mRNA expression in human MDA-MB-231 cells at 5 to 10 uM after 48 hrs by qRT-PCR analysis. Format: ADME, cell-based. As to conditions: mda-mb-231, 48 h.
Data set [11] concerns LNCaP. Nature of the data set: Antiproliferative activity against human LNCAP cells after 48 hrs by CCK-8 assay. It is filed as functional, cell-based.
Data set [12] deals with MDA-MB-231. Nature of the data set: Induction of ROS generation in human MDA-MB-231 cells after 24 hrs by DCFH-DA staining based fluorescence assay. Format: functional, cell-based. Put shortly:
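MDA-MB-231 cells in 96-well plates pretreated with 1-30 µmol/l compound for 24 h at 37 °C. Then loaded with DCFH-DA (10 µmol/l) for 30 min. Fluorescence read at ex 488/em 535 nm on a plate reader and expressed relative to untreated cells. Mean ± SEM, n=4.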

The subject of data set [13] is MDA-MB-231. Put plainly: Antitumor activity against human MDA-MB-231 cells xenografted in BALB/c nude mouse assessed as tumor volume at 30 mg/kg administered every other day for 28 days and measured after 30 days (reference value: 1500 mm3). Format: functional.
The test system of data set [14] is PC-3. Nature of the data set: Antiproliferative activity against human PC3 cells after 48 hrs by CCK-8 assay. Format: functional, cell-based. The following applies: PC-3, 48 h.
The subject of data set [15] is MDA-MB-231. Put plainly: Cell migration rate in human MDA-MB-231 cells at 5 uM after 48 hrs by crystal violet staining-based transwell assay relative to control. The following applies: MDA-MB-231, 48 h.
Data set [16] has as its target T2, Steroid hormone receptor ERR1 (Homo sapiens). Put plainly: Inverse agonist activity at ERRalpha in human MDA-MB-231 cells assessed as down regulation of PGC-1alpha mRNA expression at 5 to 10 uM after 48 hrs by qRT-PCR analysis. Format: cell-based. Put shortly:
as §2

In data set [17] the test system is MDA-MB-231. Put plainly: Antiproliferative activity against ER deficient human MDA-MB-231 cells after 48 hrs by CCK-8 assay. Format: functional, cell-based. As to conditions: MDA-MB-231, 48 h. Put shortly:
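Cells seeded in 96-well plates and cultured overnight, then exposed to a range of compound concentrations for 48 h. CCK-8 reagent added and incubated 2 h at 37°C. Read-out is optical density at 450 nm. MDA-MB-231 maintained in L-15 with 10% FBS, L-glutamine, sodium pyruvate, pen/strep at 37°C, 5% CO2.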

Data set [18] has as its system MDA-MB-231. Nature of the data set: Induction of apoptosis in human in human MDA-MB-231 cells at 10 uM after 48 hrs by Annexin V-FITC staining based fluorescence microscopic analysis.
The test system of data set [19] is MDA-MB-231. Put plainly: Inhibition of cell migration in human MDA-MB-231 cells […] by crystal violet staining-based transwell assay. Format: functional.
Data set [20] has as its system T47D. Put plainly: Antiproliferative activity against human T47D cells harboring ER after 48 hrs by CCK-8 assay. Format: functional, cell-based.
Data set [21] has as its system MDA-MB-231. Nature of the data set: Antitumor activity against human MDA-MB-231 cells xenografted in BALB/c nude mouse assessed as reduction in tumor growth at 30 to 100 mg/kg administered every other day […]. It is filed as functional, organism-based.
Data set [22] deals with A549. Nature of the data set: Antiproliferative activity against human A549 cells after 48 hrs by CCK-8 assay. The following applies: A549, 48 h. Format: functional, cell-based.
Data set [23] deals with T2, Steroid hormone receptor ERR1 (Homo sapiens). Nature of the data set: Inverse agonist activity at ERRalpha in human MDA-MB-231 cells assessed as down regulation of osteopontin mRNA expression at 5 to 10 uM after 48 hrs by qRT-PCR analysis. It is filed as cell-based. Put shortly:
as §2

Data set [24] has as its system MDA-MB-435. Put plainly: Antiproliferative activity against ER deficient human MDA-MB-435 cells after 48 hrs by CCK-8 assay. It is filed as functional, cell-based. As to conditions: MDA-MB-435, 48 h.
Data set [25] concerns MCF7. Nature of the data set: Antiproliferative activity against human MCF7 cells harboring ER after 48 hrs by CCK-8 assay. It is filed as functional, cell-based. As to conditions: MCF7, 48 h.

As to `CCOc1cc(NS(C)(=O)=O)c(OCC)cc1CNC(=O)Nc1ccc(OCC)c(C(=O)Nc2ccc(C)cc2)c1`, the IC50 in data set [1] stood at 3.04 µM.

Regarding `CCOc1cc(NS(C)(=O)=O)c(OCC)cc1CNC(=O)Nc1ccc(OCC)c(C(=O)NCc2ccccc2)c1`, the IC50 in data set [1] worked out at 3.81 µM.

As to `CCCCOc1ccc(NC(=O)NCc2cc(OCC)c(NS(C)(=O)=O)cc2OCC)cc1C(=O)OC`, in data set [1], the IC50 came to 3.43 µM.

Take `O=P1(N(CCCl)CCCl)NCCCO1` (centres undefined) [CYCLOPHOSPHAMIDE ANHYDROUS]: in data set [2], the Activity was determined as 50.1%.

For the molecule `CCOc1cc(NS(C)(=O)=O)c(OCC)cc1CNC(=O)Nc1ccc(OCc2ccccc2)c(C(=O)OC)c1`, in [1], the IC50 came out at 4.06 µM.

Take `CCOc1cc(NS(C)(=O)=O)c(OCC)cc1CNC(=O)Nc1ccc(OCC)c(C(=O)Nc2cccc(OC)c2)c1`: the IC50 in data set [1] was found to be 4.23 µM.

As for `CCOc1cc(NS(C)(=O)=O)c(OCC)cc1CNC(=O)Nc1ccc(OCC)c(C(=O)Nc2ccccc2)c1`, in data set [1], the IC50 is 3.72 µM.

With `CCOc1cc(NS(C)(=O)=O)c(OCC)cc1CNC(=O)Nc1ccc(OCC)c(C(=O)NCc2ccc(OC)cc2)c1`, the IC50 in data set [3] amounted to 6.25 µM; in data set [1], 1.9 µM; in data set [7], 0.61 µM; in data set [11], 11.4 µM; in [14], 5.01 µM; in [17] it was 1.46 µM. Further, the IC50 was determined as 8.31 µM in data set [20], 4.84 µM in data set [22], 2.53 µM in data set [24] and 14.1 µM in data set [25]. Also, the migration rate % at 20 µM in data set [4] was 17.8%. In addition, the Activity is reported as 40.9% in data set [2], “Non-Toxic” in data set [10] and 720 mm3 in data set [13]. The same molecule displayed a migration rate % at 10 µM in data set [5] of 39.3%. The inhibition result in [6] and in [19] was “Dose-dependent effect” in each case. Besides, the result in [8], in [9], in [12], in data set [16], in data set [18] and in data set [23] was Active. The molecule further had a migration rate % at 5 µM in [15] of 53.2%. The TGI result in data set [21] was “Active”.

As to `CCOc1cc(NS(C)(=O)=O)c(OCC)cc1CNC(=O)Nc1ccccc1`, in data set [1], the IC50 was found to be 21.1 µM.

With `CCOc1cc(NS(C)(=O)=O)c(OCC)cc1CNC(=O)Nc1ccc(OCC)c(C(=O)NC(C)C)c1`, in [1], the IC50 was determined as 3.48 µM.
